# Screening results deposited in PubChem by Sanford-Burnham Center for Chemical Genomics.
# FLuc act counter: FLuc activators, initial screening, artefact control for FLuc-dependent activation tests, biochemical, ATPlite luminescence. 200,000 tested, under 10 active. ATPlite luciferase biochemical, 10 min; 0 = ATP-free wells, 1 = DMSO control. activation factor at 10 µM. AID 1027, 2008. Luciferin 4-monooxygenase (Photinus pyralis), P08659;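 active = luciferase activation factor, scaled between plate controls, of at least 2 with compound at 10 µM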
# Target sequence (P08659 whole entry, looked up): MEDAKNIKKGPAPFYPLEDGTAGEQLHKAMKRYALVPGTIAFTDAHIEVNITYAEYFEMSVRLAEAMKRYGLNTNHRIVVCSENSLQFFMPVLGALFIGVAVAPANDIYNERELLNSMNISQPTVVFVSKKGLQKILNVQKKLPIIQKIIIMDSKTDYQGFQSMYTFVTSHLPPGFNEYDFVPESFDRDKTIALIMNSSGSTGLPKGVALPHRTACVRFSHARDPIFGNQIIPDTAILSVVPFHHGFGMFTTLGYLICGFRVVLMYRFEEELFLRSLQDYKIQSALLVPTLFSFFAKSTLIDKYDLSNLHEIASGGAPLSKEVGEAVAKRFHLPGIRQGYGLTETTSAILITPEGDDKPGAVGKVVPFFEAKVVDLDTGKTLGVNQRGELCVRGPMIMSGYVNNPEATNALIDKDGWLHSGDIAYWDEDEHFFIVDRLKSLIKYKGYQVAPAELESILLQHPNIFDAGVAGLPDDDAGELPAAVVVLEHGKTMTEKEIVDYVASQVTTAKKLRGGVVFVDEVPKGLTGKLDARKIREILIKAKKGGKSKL
#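 System: Luciferase/luciferin detection reagent, cell-free biochemical luciferase assay | Medium: PBS buffer for ATP | Dosing: Test compounds dosed from 2 mM stocks in 100% DMSO | Timing: 10 min at ambient temperature | Signal: Luminescence measurement of luciferase light output | Evaluation: Luciferase activation, seen as luminescence increase over controls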
# PPC-1+TRAIL kill: compounds killing PPC-1 cancer cells with TRAIL present, primary screen, TRAIL potentiator project, ATPLite luminescence, uHTS; cell killing (% activity), % at 4 µM or 5 µM; PPC-1 cells + TRAIL, ATPLite viability luminescence; 220,000 tested, 0.41% active;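 active = cell killing above 50% in the first pass at 4 µM, then a duplicate retest at 5 µM averaging 50% or more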;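 note: plate controls were cells with TRAIL plus DMSO for no effect and medium-only wells lacking cells for full effect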
# MIN6 prolif: inducers of MIN6 beta-cell proliferation, primary screen, ATP luminescence, uHTS | 330,000 tested, 0.29% active | proliferation, % at 10 µM | MIN6 cells proliferation, ATPlite luminescence, 48 h; cells starved in 0.2% serum; 100% = growth in 10% serum;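 active = compounds whose signal lies at least 3.5 SD above the mean of all wells on their plate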;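 note: 0% = DMSO-treated cells in low-serum medium and 100% = 10% serum control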
# hiPSC survival: enhancers of single-cell hiPSC survival, primary screen, ATPlite luminescence; 100% = ROCK inhibitor wells, 0% = DMSO; survival enhancement, % at 20 µM; 360,000 tested, 0.044% active; AID 602274, 2012; in the data active = survival enhancement above about 18%;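 note: cells exposed to compounds for 16 hours before the ATP read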
# FLuc inhib CS: firefly luciferase enzyme inhibitors, primary screen, artefact control for luciferase-based inhibitor screens, biochemical, luminescence, ATPLite. 10 min. Luciferin 4-monooxygenase (Photinus pyralis), P08659. inhibition, % at 10 µM. AID 1006, 2008. 200,000 tested, 1.5% active;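 active = inhibition above about 50% when tested at 10 µM, limit read from the data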
# TRAIL sens C8: viability loss with TRAIL in NB7+C8 cells, primary screen, TRAIL sensitizer project, cell-based, ATPlite luminescence. inhibition (viability loss, TRAIL sensitization), % at 10 µM. 360,000 tested, 1% active. AID 624354, 2012;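 active = compounds causing at least 50% loss of cell viability in the single-dose screen, relative to plate controls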
# * hit, by the source's call; · = no result shown. Rows were chosen to be rich in hits. Some 1.8% of all compounds tested hit in one or more screens of this group.
SMILES,FLuc act counter,PPC-1+TRAIL kill,MIN6 prolif,hiPSC survival,FLuc inhib CS,TRAIL sens C8
CCOc1ccccc1NC(=O)c1nc(S(=O)(=O)Cc2cccc(C)c2)ncc1Cl,·,·,-7,5,·,93*
CCOC(=O)C1=C(Nc2ccc(OC)cc2)C(N)=NC1=N,·,·,·,-1,·,1
O=C(N/N=C/c1ccc2c(c1)OCO2)c1cccs1,0.2,29,-1,-2,75*,41
CCOC(=O)[C@]12CCCC=C1N(Cc1ccco1)C(=O)[C@H](CC(=O)N1CCCCC1)C2,·,·,·,-1,·,0
O=C(/C(C=Nc1ccc(Br)cc1)=C(/O)c1ccco1)C(F)(F)F,0.3,60*,·,-3,66*,43
CCOC(=O)c1cnc2cc(F)c(F)cc2c1N1CCN(C)CC1,·,·,2,-1,·,17
Cc1cc(C)c(C#N)c(SCc2ccc(F)cc2)n1,1,2,1,2,-4,-4
COc1ccccc1-c1cc(C(=O)Nc2cccnc2)no1,0.4,46,·,-1,62*,43
Brc1ccc(-c2ccc(/C=N/Nc3nc4ccccc4[nH]3)o2)cc1,0.2,12,-6,-5,81*,52*
COc1cccc(-c2nnc(-c3ccc(C)o3)o2)c1,0.1,44,-4,-5,86*,58*
O=C(N/N=C/c1ccccn1)c1ccco1,0.9,17,-2,-2,6,31
Cc1ccc2nc(-c3sc4nc(C)cc(C)c4c3N)[nH]c2c1,0.4,31,-4,-4,64*,56*
CCN=c1scc(-c2ccc(F)cc2)n1/N=C/c1ccccn1,0.8,28,-6,-1,17,16
CCCn1nc(C(=O)Nc2cccc(S(=O)(=O)N3CCOCC3)c2)c2ccccc2c1=O,·,·,·,1,·,21
Cc1cc(C)cc(N2C(N)=NC(N)=NC2c2cccc(Cl)c2)c1 (centres undefined),·,·,0,0,·,69*
COc1ccccc1N1C(N)=NC(N)=NC1(C)C,1.1,19,-3,2,-6,-1
O=C(NCc1ccncc1)C1CCN(S(=O)(=O)c2ccccc2)CC1,·,·,-2,0,·,3
Clc1ccc(/C=N/NC2=Nc3cccc4cccc2c34)cc1,0.7,20,0,0,28,17
Cc1ccc(C2=Nc3ccccc3N=C(C(Cl)Cl)C2)cc1,0.8,·,-5,-5,24,54*
CSc1ccc(CN2C(=O)NC3(CCCCCCC3)C2=O)cc1,1,-1,1,0,-4,-3
Cc1ccc(C(=O)COC(=O)CCCC(=O)Nc2cc(C(F)(F)F)ccc2Cl)cc1C,0.5,13,-3,0,54*,5
O=C(Nc1ccc(OCC(F)(F)C(F)F)c(C(F)(F)F)c1)c1ccccc1O,1,1,-3,1,3,58*
CC(=O)O[C@@H]1C[C@H](c2ccccc2)OC(=O)CCCCC1=O,·,·,·,0,·,8
COc1ccc(C(CNC(=O)c2ccc(Cl)c(NC(=O)c3cccs3)c2)N2CCCC2)cc1 (centres undefined),·,·,0,0,·,0
CC1CCc2c(sc3nc(C(C)(C)C)nc(N4CCN(C(=O)CCl)CC4)c23)C1 (centres undefined),·,·,-6,0,·,94*
SMILES,FLuc act counter,PPC-1+TRAIL kill,MIN6 prolif,hiPSC survival,FLuc inhib CS,TRAIL sens C8
CC(=O)Nc1ccc(C=NNc2nnc(NN=Cc3ccc(NC(C)=O)cc3)c3ccccc23)cc1,·,·,·,-6,·,64*
c1ccn(-c2ccc(-c3ccn[nH]3)cc2)c1,0.5,10,-4,0,52*,12
Cc1cccc(Nc2nnc(SCC(=O)Nc3ccc(C(=O)O)cc3)s2)c1,0.3,23,-4,-1,68*,40
COc1ccc(/C(N)=N/OC(=O)c2ccc3c(c2)OCO3)cc1OC,0.4,49,-3,-2,62*,82*
CNC[C@@H](Cc1ccccc1)NC[C@@H](CC1CCCCC1)NCCCc1ccccc1,·,·,-8,-6,·,96*
COc1cccc(NC(=O)Cn2nnc(C(=O)NCCc3ccccc3)c2N)c1,·,·,-3,0,·,-14
O=C(N/N=C/c1cccnc1)C(O)(c1ccccc1)c1ccccc1,1.1,-3,-2,-4,-8,-1
Cc1cc(/C=N/NC(=O)C(=O)NCc2ccccn2)c(C)n1-c1ccccc1,0.4,14,0,-1,58*,33
COc1ccc2nc(NC(=O)c3cccc(N4C(=O)CCC4=O)c3)sc2c1,·,·,-6,-3,·,58*
CC(C)(C)OC(=O)[C@H](Cc1ccccc1)NC(=O)c1[nH]cnc1C(=O)Nc1ccccc1F,·,·,·,2,·,62*
Cc1cc(N2CCCCC2)n2ncc(-c3ccccc3)c2n1,0.3,37,-4,-2,67*,48*
CCCC(=O)N(Cc1cc(=O)[nH]c2ccccc12)c1ccccc1C,·,·,3,0,·,10
Cc1ccc(NS(=O)(=O)c2cccc(C(=O)NCC(c3ccco3)N3CCCCC3)c2)cc1 (centres undefined),·,·,-3,0,·,16
Cc1cc(/C=N\NC(=O)COc2cccc3cccnc23)c(C)n1-c1ccccc1,0.3,12,-3,0,71*,23
CCn1nnc(NC(=O)c2cccnc2)n1,1.1,8,-2,3,-8,-9
Cc1ccc(S(=O)(=O)N2C[C@H]3[C@H]4C(=O)N(C5CCCCC5)C(=O)[C@H]4CC(=O)[C@H]3[C@@H]2c2ccccc2F)cc1,·,·,·,0,·,0
Fc1ccc(-c2nc(-c3cnccn3)no2)c(Cl)c1,·,49,-3,-1,·,60*
Cc1cccc(NC(=O)CCc2ccccc2)c1,0.9,18,-1,0,6,-3
O=C(OCn1ncc(Br)c(Br)c1=O)c1ccc(F)cc1,1,29,-3,-3,-3,95*
Cc1cc(C(=O)CN2C(=O)c3ccccc3S2(=O)=O)c(C)n1C(C)C,·,·,-6,-5,·,27
C=CC(=O)N1C/C(=C/c2ccccc2)C(=O)/C(=C\c2ccccc2)C1,·,·,·,9,·,92*
CCOc1ccc(-c2c(C#N)c(N)nc3c2c(=O)n(C)c(=O)n3C)cc1OC,1.2,28,-1,5,-18,86*
COc1ccc(/C=C/C(=O)C2C(=O)C=C(C)OC2=O)cc1O (centres undefined),0.2,25,-4,-4,83*,45
O=C(Cc1n[nH]c(=O)c2ccccc12)NC(c1ccccc1)c1ccccc1,·,9,-4,-1,·,-2
CN(C(=O)Cn1cnc2sccc2c1=O)C1CCCCC1,·,·,-1,1,·,-18
CC(=O)c1cnc2c(-c3ccccc3)cnn2c1C,0.9,-5,-2,-2,7,4
CCSc1cnn(-c2ccccc2)c(=O)c1SCC,1,20,2,-1,-5,-1
O=C1NCCN(CC2CCN(CCc3ccc(Cl)c(Cl)c3)CC2)C1=O,·,·,·,-1,·,-6
